# Screening results from PubChem.
# GSIS activator – GLuc luminescence reporter in INS-1E cells, primary screen for activators of glucose-dependent secretion of insulin | activation, % at 16.6 µM | 0.61% of 370,000 active | INS-1E GLuc reporter insulin secretion, 2-3 h;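 active = lowest replicate activation of at least 40%, so every replicate reaches that level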;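 note: 0% = median of neutral control wells and 100% = median of IBMX positive control wells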
# RAD52 inh – blocks human RAD52 DNA annealing | P43351 | recombinant RAD52 DNA annealing, FRET fluorescence | inhibition, % at 18.7 µM | 0.46% of 360,000 active | AID 651710;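 active = every replicate showing at least 50% inhibition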
# Target sequence (P43351 whole entry, looked up): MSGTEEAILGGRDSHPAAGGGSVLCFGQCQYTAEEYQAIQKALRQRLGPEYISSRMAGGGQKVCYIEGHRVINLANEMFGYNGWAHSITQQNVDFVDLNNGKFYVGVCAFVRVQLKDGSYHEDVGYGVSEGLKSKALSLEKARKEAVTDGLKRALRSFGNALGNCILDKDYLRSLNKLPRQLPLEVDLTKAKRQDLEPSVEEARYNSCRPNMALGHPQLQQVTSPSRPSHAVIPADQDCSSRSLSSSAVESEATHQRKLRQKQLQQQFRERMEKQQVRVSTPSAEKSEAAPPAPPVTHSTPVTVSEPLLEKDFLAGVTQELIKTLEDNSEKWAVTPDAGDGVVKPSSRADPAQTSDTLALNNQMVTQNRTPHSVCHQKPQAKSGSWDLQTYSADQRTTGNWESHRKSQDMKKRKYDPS
# MLL AF4-AF9 inh – MLL-AF4/AF9 protein interaction inhibition; inhibition, % at 10 µM; AlphaScreen, biotin-AF4 peptide binding to FLAG-AF9; 0.47% of 350,000 active; AID 651704;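 active = every replicate reaching a set inhibition limit, whatever the replicate mean, cut at about 25% in these data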;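 note: 0% = plate neutral control median and 100% = total signal loss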
# ERAP1 inh – blocks human ERAP1 aminopeptidase activity. Q9NZ08. recombinant ERAP1, Leu-AMC fluorescence, 60 min. 0.15% of 340,000 active. inhibition, % at 10.7 µM;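 active = mean replicate inhibition of at least 30%, or all replicates individually reaching that 30% level; inactive = mean below 30% and not every replicate reaching it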;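 note: 0% = neutral control wells and 100% = L-leucinethiol positive control wells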
# S100A4 inh HTS – S100A4-myosin IIA interaction inhibition | P26447 | 0.14% of 360,000 active | AID 652163 | inhibition, % at 10.7 µM | S100A4/TAMRA-MyoIIA peptide fluorescence polarization;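 active = mean inhibition of at least 70% across replicates, with every replicate also reaching that level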
# Target sequence (P26447 whole entry, looked up): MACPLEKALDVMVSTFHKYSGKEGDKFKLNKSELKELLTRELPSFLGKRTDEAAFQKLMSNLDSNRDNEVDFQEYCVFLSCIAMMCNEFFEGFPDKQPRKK
#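 Material: human S100A4 monomer with TAMRA-labelled myosin IIA peptide; buffer or medium: HEPES pH 7.2 with CaCl2, KCl, NaCl, DTT, Triton; compound dosing: one concentration per compound; schedule: 5 min incubation before reading; benchmarks: neutral control DMSO, positive control TFP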
# Active calls of the source: *; nt = not tested or not shown; ! = a repeat was not active. This is a sample that favours compounds with a hit; in the whole collection about 1.5% have one here.
SMILES,GSIS activator,RAD52 inh,MLL AF4-AF9 inh,ERAP1 inh,S100A4 inh HTS
CCCC(=O)N1CC2(CCN(C(=O)CC3CC3)CC2)c2c(n(C)c3cc(OC)ccc23)[C@H]1CO,-11,nt,nt,nt,nt
CCCC(=O)Nc1ccc2c(c1)C(=O)N(C)C[C@H](OC)[C@@H](C)CN(Cc1cccc(F)c1)[C@H](C)CO2,-36,1,2,-1,8
CC(C)c1ccc(OC(=O)c2ccc3c(=O)n4c(nc3c2)CCC4)cc1,7,-16,3,78*,29
O=C(Nc1ccccc1)Nc1ccc2c(c1)[C@@H]1C[C@@H](CC(=O)N3CCCCC3)O[C@@H](CO)[C@@H]1O2,9,8,0,2,25
Cc1ccc(-n2cc(CN3CCN(Cc4nccn4C)CC3)c(-c3cccc(C)c3)n2)cc1,-17,12,29*,5,3
FC(F)(F)c1cc(-c2ccccc2)nc(-n2cc(Cl)cn2)n1,51*,-15,4,-1,2
O=C(Nc1ccc(F)cc1)Nc1cc(OCC(F)(F)F)cc(OCC(F)(F)F)c1,128*,nt,nt,nt,nt
CS(=O)(=O)Nc1cccc(-c2cn3c(n2)SCC3)c1,nt,-2,-3,26,-1
N#Cc1ccccc1OCC(=O)OCC(=O)c1ccc2c(c1)NC(=O)CO2,4,-18,nt,36*,1
CS(=O)(=O)N1C[C@H](O)COC[C@@H]2O[C@@H](CC(=O)NCc3ccc(-c4ccccc4)cc3)CC[C@H]21,3,78*,16,0,4
CCC(CC)NC(=O)CN1CCN(S(=O)(=O)c2cccs2)CC1,47*,1,-1,4,-2
COc1ccc2c3c(n(C)c2c1)[C@H](CO)N(Cc1ccccc1F)CC31CCN(C(=O)C2CCC2)CC1,-19,-188,nt,nt,-15
CCOC(=O)C1CCN(C(=O)c2ccc(Cl)c(NC3=NC4CS(=O)(=O)CC4S3)c2)CC1 (stereo not given),9,-10,25*,1,-9
COc1ccc([C@@H]2C/C=C\C[C@@H](c3ccccc3)NC(=O)CCC(=O)N2)c(OC)c1,-3,nt,nt,nt,nt
COc1ccc(-c2ccc(SCc3cccnc3)nn2)cc1OC,47*,15,-4,-1,1
COCC#Cc1cnc2c(c1)C(=O)N([C@H](C)CO)C[C@@H](C)[C@@H](CN(C)S(=O)(=O)c1ccccc1)O2,-4,19,-1,5,-14
C[C@H](CO)N1C[C@H](C)[C@@H](CN(C)Cc2ccc(Oc3ccccc3)cc2)Oc2ccc(N(C)C)cc2C1=O,-17,-11,37*,-1,26
O=C(/C=C/c1cccs1)Nc1scc(-c2ccccc2)c1C(=O)O,-13,-22,27*,1,-16
Cc1ccccc1S(=O)(=O)N1C[C@@H]2N[C@H](C1)C2c1ccc(-c2ccc(C#N)cc2)cc1 (stereo not given in full),-22,72*!,-6,0,3
CC(=O)N1C[C@@H]2C(c3ccc(Br)cc3)[C@H](C1)N2CC(F)(F)F (stereo not given in full),7,nt,nt,nt,nt
O=C(CN1C(=O)NC(Cc2c[nH]c3ccccc23)C1=O)NCCc1ccccc1 (stereo not given),103*,-15,-2,6,-1
COc1cccc(C(=O)/C=C/Nc2ccc(S(=O)(=O)Nc3nc(C)cc(C)n3)cc2)c1,nt,-11,1,12,3
O=C(CCNC(=O)c1ccccc1)N=Nc1c(O)[nH]c2ccccc12,6,-22,-1,0,2
C[C@@H]1CN([C@@H](C)CO)C(=O)c2cc(-c3cccc(C#N)c3)cnc2O[C@H]1CN(C)Cc1cccnc1,-1,3,-2,1,2
CCC(=C(c1ccccc1)c1ccc(OCCN(C)C)cc1)c1ccccc1,nt,15,3,1,-12
SMILES,GSIS activator,RAD52 inh,MLL AF4-AF9 inh,ERAP1 inh,S100A4 inh HTS
CC(=O)N1CC[C@@H]2[C@H]1c1cc(-c3ccc(C#N)cc3)ccc1N(C)[C@H]2CO,15,2,-2,-58,9
CO[C@@H]1CN(C)C(=O)c2cc(NC(=O)Nc3ccc(Cl)cc3)ccc2OC[C@H](C)NC[C@H]1C,2,13,5,-2,-7
COC(=O)C[C@@H]1C[C@@H]2c3cc(NC(=O)Nc4ccc(C(F)(F)F)cc4)ccc3O[C@@H]2[C@@H](CO)O1,-17,nt,nt,nt,nt
COCC(=O)N1C[C@H]2[C@@H](c3ccccc31)[C@@H](CO)N2C(=O)Nc1ccccc1F,2,18,-1,5,102*
Cc1ccc2oc(C(=O)N(Cc3ccc(N(C)C)cc3)C3CCS(=O)(=O)C3)c(C)c2c1 (stereo not given),6,-10,7,-2,-1
Cc1ccccc1Cn1c2ccccc2c2cnn(CC(=O)NCCCN3CCOCC3)c(=O)c21,8,-6,1,-4,2
COc1ccccc1CSc1nc2c(c(=O)n(C)c(=O)n2C)n1C,41*,-14,0,-1,-2
CCCCN1C(=N)N([C@@H](C)CN2CCC[C@H]2CN2C(N)=NC[C@H]2CC(C)C)C[C@H]1Cc1ccccc1,24,0,-3,nt,-1
CO[C@@H](CN(C)C(=O)c1ccc2c(c1)OCO2)[C@@H](C)CN([C@H](C)CO)S(=O)(=O)c1ccc(C)cc1,-3,4,-1,-1,-5
CN1CCN(C(=O)C[C@@H]2C[C@@H]3c4cc(NC(=O)Nc5ccc(C(F)(F)F)cc5)ccc4O[C@@H]3[C@@H](CO)O2)CC1,-14,37,17,2,28
COc1ccc2[nH]c(=O)c(CN(CCO)C(=O)c3ccccc3F)cc2c1,67*,-3,nt,0,1
C[C@@H]1CCCCO[C@@H](CN(C)C(=O)Nc2ccc3c(c2)OCO3)[C@H](C)CN([C@@H](C)CO)C(=O)c2cc(NC(=O)Nc3ccc(F)cc3)ccc2O1,17,16,-3,-2,6
O=C(c1ccco1)N1CCN(C2CN(Cc3ccc([N+](=O)[O-])cc3)S(=O)(=O)C2)CC1 (stereo not given),23,-9,1,nt,-5
COc1ccccc1NC(=O)N1CCCCN2[C@@H](CO)[C@@H](c3ccc(C#CC4CC4)cc3)[C@@H]2C1,nt,-4,13,2,-5
Cc1nccn1-c1ncnc2sc3c(c12)CCCC3,67*,nt,nt,nt,nt
C=C1[C@@H](O)[C@H](CC(C)C)N(Cc2ccccc2Br)S1(=O)=O,45*,-9,nt,-2,5
CC(=O)N1CCN(c2nnc(-c3ccccc3)c3ccccc23)CC1,40*,5,1,0,-3
